Measurements from different studies.
Protocols differ between the studies behind these lines.
Target: Serine/threonine-protein kinase 17B (STK17B, Homo sapiens, UniProt O94768)
Sequence (O94768 1-372, as in one of the studies): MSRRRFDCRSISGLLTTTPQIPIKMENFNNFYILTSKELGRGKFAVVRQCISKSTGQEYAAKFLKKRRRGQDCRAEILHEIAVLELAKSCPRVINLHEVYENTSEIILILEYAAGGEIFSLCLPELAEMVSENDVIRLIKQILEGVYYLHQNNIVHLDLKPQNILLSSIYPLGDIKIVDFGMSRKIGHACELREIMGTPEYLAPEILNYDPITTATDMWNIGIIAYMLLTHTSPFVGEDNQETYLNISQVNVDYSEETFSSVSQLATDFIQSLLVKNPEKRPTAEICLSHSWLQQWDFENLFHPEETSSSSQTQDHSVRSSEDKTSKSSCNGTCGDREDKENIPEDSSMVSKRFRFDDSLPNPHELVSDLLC

`CN(C)c1ncc(F)c(-c2cnn3ncccc23)n1` has a remaining binding of 87% (binding; 1 µM).
`O=C(c1ccc(Nc2ncc(Cl)c(-c3ccc(Cl)s3)n2)cc1)N1CCC(N2CCCC2)CC1` has a remaining binding of 2.7% (binding, competition with immobilised ligand; 1 µM).
The remaining binding of `CN(C)C(=O)Cn1cc(-c2nc(C3(c4ccc(-c5cnc(N)nc5)cc4)CC3)no2)cn1` is reported as 100% (cell-free assay, competition with immobilised ligand; 1 µM).
`FC(F)(F)Oc1cccc(-c2cnc3ccc(-c4ccncc4)nn23)c1` gave a remaining binding of 85% (cell-free assay, competition with immobilised ligand; 5 µM).
For `Cn1cc(Cl)c2c(Oc3c(F)cc(Nc4cc(Cl)nc(N)n4)cc3F)ccnc21`, the remaining binding was 84% (cell-free assay, competition with immobilised ligand; 0.1 µM).
The remaining binding of `C[C@H]1CCN(c2nccc(-c3cnn4ncccc34)n2)C1` is reported as 93% (binding; 1 µM).
With `C[C@@H](c1ccc(-n2cnc3c(N)ncnc32)cc1)N1CCc2nn(C)c(Cc3ccccc3)c2C1=O` the remaining binding was 100% (binding, competition with immobilised ligand; 0.1 µM).
With `CN([C@@H]1CCc2c(CC(=O)O)c3cc(S(C)(=O)=O)ccc3n2C1)S(=O)(=O)c1ccc(F)cc1` the remaining binding was 85% (cell-free assay, competition with immobilised ligand; 1 µM).
With `COc1cnc(Nc2cccc(S(N)(=O)=O)c2)nc1N1CCN(c2ccccc2)CC1` the remaining binding was 99% (binding, competition with immobilised ligand; 1 µM).
`c1cncc(-c2cccc(Nc3nccc(NC4CCCCC4)n3)c2)c1` gave a remaining binding of 77% (binding, competition with immobilised ligand; 10 µM).
With `CCCCN(CCCC)C(=O)CN1C[C@H](c2cc(OC)c3c(c2)OCO3)[C@@H](C(=O)O)[C@@H]1CC(C)(C)CCC` the remaining binding was 100% (cell-free assay, competition with immobilised ligand; 1 µM).
`O=C(c1ccc(Nc2nccc(-c3cc4ccccc4s3)n2)cc1)N1CCC(N2CCCC2)CC1` gave a remaining binding of 0% (binding, competition with immobilised ligand; 1 µM).
`N[C@H]1CCN(c2nccc(-c3cnn4ncccc34)n2)C1` gave a remaining binding of 100% (binding; 1 µM).
With `CCCOc1ccc([C@H]2[C@H](C(=O)O)[C@@H](c3ccc4c(c3)OCO4)CN2CC(=O)Nc2c(CC)cccc2CC)cc1` the remaining binding was 91% (cell-free assay, competition with immobilised ligand; 1 µM).
`c1cnn2ncc(-c3ccnc(N4CCC45COC5)n3)c2c1` gave a remaining binding of 100% (binding; 1 µM).
The remaining binding of `O=C(NCc1ncc(C(F)(F)F)cc1Cl)c1ccc2c(c1)C1(CCS(=O)(=O)CC1)[C@H](C1CC1)N2S(=O)(=O)c1ccc(F)cc1` is reported as 85% (cell-free assay, competition with immobilised ligand; 1 µM).
The remaining binding of `Cc1cnn2ncc(-c3ccnc(N(C)C)n3)c2c1` is reported as 100% (binding; 1 µM).
With `C[C@@H]1CN(c2cc(-c3nn(C)c4ccc(OC5(C)CC5)cc34)ncn2)C[C@H](C)O1` the remaining binding was 100% (cell-free assay, competition with immobilised ligand; 1 µM).
The remaining binding of `CC1CCCN1c1nccc(-c2cnn3ncccc23)n1` (stereo not shown) is reported as 100% (binding; 1 µM).
With `O=C(NCC1CCOCC1)c1n[nH]cc1NC(=O)c1c(F)cccc1F` the remaining binding was 91% (binding, competition with immobilised ligand; 1 µM).
`CN(CCCC(F)(F)F)c1nccc(-c2cnn3ncccc23)n1` has a remaining binding of 100% (binding; 1 µM).
For `Cc1cnc(Nc2ccc(C(=O)N3CCC(N4CCCC4)CC3)cc2)nc1-c1cc2ccccc2s1`, the remaining binding was 0% (binding, competition with immobilised ligand; 1 µM).
